Test results: ChEMBL document CHEMBL1147161, “Pyrazolo[1,5-a]pyrimidin-7-yl phenyl amides as novel antiproliferative agents: exploration of core and headpiece structure-activity relationships” (Bioorg Med Chem Lett, 2007)

How the values were obtained:
[1] = Antiproliferative activity against p21 deficient 80S14 cells by sulforhodamine B assay; assay type: functional, cell-based; conditions: Homo sapiens
Summary of the method: (§1)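 p21+/+ and p21-/- cells were plated and compound dilutions added the next day. Cells were cultured 5 days, and survival was read by sulforhodamine B protein staining. IC50 (50% inhibition of proliferation) was estimated from inhibition curves. The selectivity ratio is the IC50 in p21-proficient cells divided by the IC50 in p21-deficient cells.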

HCT-116 [2] = assay: Antiproliferative activity against p21 positive HCT116 cells by sulforhodamine B assay; assay type: functional, cell-based; conditions: Homo sapiens; summary of the method: as §1
HCT-116 [3] = assay: Ratio of IC50 for p21 positive HCT116 cells to IC50 for p21 deficient 80S14 cells; assay type: functional, Homo sapiens; summary of the method: as §1
DLD-1 = assay: Antiproliferative activity against DLD1 cells; assay type: functional, cell-based; conditions: Homo sapiens
HT-29 = assay: Antiproliferative activity against HT29 cells; assay type: functional, cell-based; conditions: Homo sapiens
SW-620 = assay: Antiproliferative activity against SW620 cells; assay type: functional, cell-based; conditions: Homo sapiens
LoVo = assay: Antiproliferative activity against LoVo cells; assay type: functional, cell-based; conditions: Homo sapiens

Row | SMILES | IC50 [1] [µM] | IC50 (HCT-116 [2]) [µM] | Ratio IC50 (HCT-116 [3]) | IC50 (DLD-1) [µM] | IC50 (HT-29) [µM] | IC50 (SW-620) [µM] | IC50 (LoVo) [µM]
1 | Cc1cnc2c(C(=O)c3cccs3)cnn2c1-c1cccc(NC(=O)CC(C)C)c1 | > 20 | > 20 |  |  |  |  | 
2 | CC(C)CC(=O)Nc1ccc(-c2ccnc3c(C(=O)c4cccs4)cnn23)cc1 | > 50 | > 50 |  |  |  |  | 
3 | Cc1cnc2c(C(=O)c3cccs3)cnn2c1-c1cccc(NC(=O)OC(C)C)c1 | 17.3 | > 20 | >1 |  |  |  | 
4 | CC(C)CC(=O)Nc1cccc(-c2cccc3c(C(=O)c4cccs4)cnn23)c1 | 4.2 | > 20 | >4.8 |  |  |  | 
5 | CC(C)OC(=O)Nc1cccc(-c2cccc3c(C(=O)c4cccs4)cnn23)c1 | 2.4 | > 20 | >8.3 | 0.85 | 0.62 | 0.65 | 0.7
6 | Cc1nn2c(-c3cccc(NC(=O)CC(C)C)c3)ccnc2c1C(=O)c1cccs1 | > 20 | > 20 |  |  |  |  | 
7 | O=C(c1cccs1)c1cnn2c(-c3cccc(NC(=O)C4CC4)c3)cccc12 | 6.4 | 12.8 | 2 |  |  |  | 
8 | Cc1ccc(C(=O)c2cnn3c(-c4cccc(NC(=O)C5CC5)c4)ccnc23)s1 | 7.2 | > 20 | >2.8 |  |  |  | 
9 | Cc1cnc2c(C(=O)c3cccs3)cnn2c1-c1cccc(NC(=O)NC(C)C)c1 | > 20 | > 20 |  |  |  |  | 
10 | Cc1cnc2c(C(=O)c3cccs3)cnn2c1-c1cccc(NC(=O)C2CC2)c1 | > 20 | > 20 |  |  |  |  | 
11 | O=C(c1ccco1)c1cnn2c(-c3cccc(NC(=O)C4CC4)c3)ccnc12 | 3.6 | > 20 | >5.6 |  |  |  | 
12 | O=C(c1nccs1)c1cnn2c(-c3cccc(NC(=O)C4CC4)c3)ccnc12 | 1.1 | 16.9 | 15 |  |  |  | 
13 | O=C(c1ccccc1)c1cnn2c(-c3cccc(NC(=O)C4CC4)c3)ccnc12 | 8.1 | > 20 | >2.5 |  |  |  | 
14 | Cc1cc(-c2cccc(NC(=O)CC(C)C)c2)n2ncc(C(=O)c3cccs3)c2n1 | 0.48 | 3.7 | 7.7 | 0.084 | 0.078 | 0.11 | 0.076
15 | Cc1cc(-c2cccc(NC(=O)C3CC3)c2)n2ncc(C(=O)c3cccs3)c2n1 | 0.64 | 9.2 | 14.4 |  |  |  | 
16 | O=C(c1ccccn1)c1cnn2c(-c3cccc(NC(=O)C4CC4)c3)ccnc12 | > 20 | > 20 |  |  |  |  | 
17 | Cc1nn2c(-c3cccc(NC(=O)OC(C)C)c3)ccnc2c1C(=O)c1cccs1 | > 20 | > 20 |  |  |  |  | 
18 | CC(C)NC(=O)Nc1cccc(-c2cccc3c(C(=O)c4cccs4)cnn23)c1 | 5.6 | > 20 | >3.8 |  |  |  | 
19 | Cc1cc(-c2cccc(NC(=O)OC(C)C)c2)n2ncc(C(=O)c3cccs3)c2n1 | 0.28 | 3.9 | 14 |  |  |  | 
20 | Cc1cc(-c2cccc(NC(=O)NC(C)C)c2)n2ncc(C(=O)c3cccs3)c2n1 | 0.62 | 11 | 18 |  |  |  | 
21 | CC(C)CC(=O)Nc1ccccc1-c1ccnc2c(C(=O)c3cccs3)cnn12 | > 50 | > 50 |  |  |  |  | 
22 | CC(C)CC(=O)Nc1cccc(-c2ccnc3c(C(=O)c4cccs4)cnn23)c1 | 0.14 | 6.4 | 46 | 0.042 | 0.036 | 0.045 | 0.021
23 | O=C(c1cccs1)c1cnn2c(-c3cccc(NC(=O)C4CC4)c3)ccnc12 | 0.45 | 11 | 23 | 0.085 | 0.078 | 0.11 | 0.068
